# Bfl-1 A1 inh: inhibitors of the anti-apoptotic protein A1, read as caspase activation; MEF A1-2A-BIM cells, Caspase-Glo 3/7 luminescence, 3 h; percent of clofoctol response, vehicle zero; caspase activation, % (test concentration not listed); hit rate 0.066% among 330,000;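 active = over half of replicate activation scores above 10%, or exactly half above 10 with the replicate mean above 10; inconclusive = replicate mean below 10 yet half the replicates above 10; inactive = over half of replicates below 10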
# XBP1 UPR activ: activators of adaptive arm of unfolded protein response (XBP1). CHO-XBP1 luciferase reporter, IRE1-XBP1 UPR activation, luminescence; percent of tunicamycin response, DMSO as zero. activation, % at 20 µM. hit rate 0.33% among 330,000. AID 463104;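 active = versus positive control, 20 µM dose yields 30% or more activation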;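 note: 100% = tunicamycin at 10 µg/mL and 0% = DMSO only wells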
#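 Material: IRE1-XBP1 luciferase reporter CHO line / Quantity: one thousand reporter cells per well / Buffer or medium: F12 with 10% serum / Compound: 20 µM single concentration, DMSO 1% / Times: 6 h treatment, 37 °C / Detection: Steady-Glo luciferase glow luminescence, 10 min after reagent addition / Benchmarks: tunicamycin high, DMSO low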
# MC4R antagonist: blocks human MC4R cAMP signaling | MC4R-expressing cells, MTII-stimulated cAMP, LANCE TR-FRET | P32245 | inhibition, % at 6.5 µM | hit rate 0.48% among 360,000;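 active = inhibition above its plate's cutoff, the mean of tested wells on that plate plus 3 SD, cut at about 29% in these data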;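 note: 0% = Melanotan II alone and 100% = Melanotan II plus saturating MCL0020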
# Target sequence (P32245 whole entry, looked up): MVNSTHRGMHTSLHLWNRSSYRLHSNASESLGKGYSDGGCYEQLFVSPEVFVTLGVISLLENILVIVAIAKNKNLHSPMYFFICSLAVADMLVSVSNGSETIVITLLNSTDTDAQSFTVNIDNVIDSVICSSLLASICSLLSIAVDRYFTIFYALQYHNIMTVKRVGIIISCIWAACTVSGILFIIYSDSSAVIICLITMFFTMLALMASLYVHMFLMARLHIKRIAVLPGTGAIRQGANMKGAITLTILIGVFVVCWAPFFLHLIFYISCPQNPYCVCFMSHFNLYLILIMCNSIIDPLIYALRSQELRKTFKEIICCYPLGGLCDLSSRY
#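 Assay system: U2OS-MC4R stable cell line; Also added: Melanotan II; Technique: Eu-cAMP/anti-cAMP TR-FRET, emission 671 nm; Times: 30-min compound, 1-h challenge, 1-h detection, room temperature.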
# CHOP UPR activ: activators of apoptotic arm of unfolded protein response (CHOP) | hit rate 0.34% among 330,000 | activation, % at 10 µM | CHO-CHOP luciferase reporter, UPR activation, luminescence; percent of tunicamycin response over DMSO baseline | AID 449763;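 active = at 10 µM dose, activation of 40% or more, normalized to positive control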;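 note: 100% = tunicamycin at 10 µg/mL and 0% = DMSO alone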
#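 assay system = CHO CHOP reporter cells | amount = 500 CHO-CHOP cells per well | buffer or medium = F12 with 10% FBS | incubation = 16-18 h cell attachment, then 6 h compound exposure, 37 °C | detection = luminescence read with Steady-Glo | read-out = percent activation relative to tunicamycin control | controls = tunicamycin high control, DMSO low control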
# MC4R ag barr: activates human MC4R beta-arrestin recruitment. P32245. U2OS MC4R beta-arrestin complementation, luminescence; percent of melanotan II response, DMSO zero. activation, % at 8.9 µM. hit rate 0.98% among 360,000. AID 540308;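 active = activation above a per-plate cutoff, the mean activation of sample wells on that plate plus 3 SD, cut at about 8% in these data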
# MC4R barr ag: human MC4R beta-arrestin agonism confirmation | AID 602192 | activation, % at 8.9 µM | hit rate 31% among 2,400 | shares compounds with MC4R ag barr | U2OS MC4R beta-arrestin recruitment, luminescence; scaled DMSO 0%, Melanotan II 100%;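 active = mean activation across replicates above the hit cutoff set in the earlier primary screen, cut at about 8% in these data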
# MOR DOR agonist: counter-screen for MC4R agonists: agonists of mu-delta opioid heterodimer; shares compounds with MC4R ag barr; U2OS PathHunter beta-arrestin, beta-gal luminescence; percent of deltorphin B response, DMSO zero; activation, % at 9.2 µM; hit rate 5.8% among 2,400; AID 602194;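 active = mean activation across replicates exceeds the hit threshold derived in the earlier primary screen, cut at about 18% in these data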;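 note: 100% = deltorphin B at 0.9 µM final and 0% = DMSO alone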
# Active calls of the source: *; ? = inconclusive; / = no result given. Most compounds without a hit are left out; they make up all but 2% or so of the library.
SMILES,Bfl-1 A1 inh,XBP1 UPR activ,MC4R antagonist,CHOP UPR activ,MC4R ag barr,MC4R barr ag,MOR DOR agonist
COc1ccc2oc(C(=O)Nc3ccc(C)cn3)c(C)c2c1,-2,-5,-4,4,13*,6,5
C[C@H]1CN([C@@H](C)CO)C(=O)CCCn2nncc2CO[C@@H]1CN(C)Cc1ccc(C(F)(F)F)cc1,/,/,17,/,-2,/,/
Cc1cc(C)cc(NC(=O)Nc2ccc(NC(=O)c3ccccc3O)cc2)c1,2,-4,18,1,16*,6,13
COc1ccc(Cc2nnc(NC(=O)Nc3ccccc3F)s2)cc1OC,?,-2,-2,1,14*,4,6
Cc1cc(N/N=C/c2ccc([N+](=O)[O-])o2)nc2ccccc12,-1,6,8,3,-4,/,/
COc1ccc(Oc2c(OC)cc(NCc3ccc(CN)cc3)c3ncccc23)cc1,/,/,-10,/,-3,/,/
COc1cccc(/C=N/NC(=O)c2nc(-c3ccccc3)cc(-c3ccccc3)n2)c1,0,-3,9,9,-2,/,/
COc1ccc(NC(=O)C2CCCN2S(=O)(=O)c2ccc3c(c2)C(C)(C)C(=O)N3C)cc1 (centres undefined),/,/,18,/,0,/,/
CCC1CCCCN1C(=O)COC(=O)c1cncc(Br)c1 (centres undefined),/,/,7,/,0,/,/
COCCOC(=O)N1CCCCC1c1cc(C(=O)Nc2cccc3c2CCCC3)no1 (centres undefined),/,/,2,/,-2,/,/
CCOC(=O)C1=C(c2ccccc2)NC(N)=NC1c1ccc(OCc2ccc(C(=O)OC)cc2)cc1 (centres undefined),1,12,13,2,14*,6,9
Cc1ccc(NC(=O)c2ccc(OC(=O)CCN3C(=O)c4ccccc4C3=O)cc2)cc1,-4,-1,6,3,12*,2,3
O=C(NCc1cccc(Cl)c1)C1Cc2c(-c3ccccc3)ccnc2O1 (centres undefined),/,/,-7,/,1,/,/
Cc1ccc2nc(Nc3ccc4[nH]c(=O)[nH]c4c3)c(-n3nc(C)cc3C)nc2c1,0,4,-4,2,34*,29*,2
COc1ccc(C(=O)Oc2cccc3cccnc23)cc1[N+](=O)[O-],1,5,0,-1,0,/,/
COc1cccc(CNc2nc3cc(-c4ccsc4)sc3c(=O)n2C)c1OC,/,/,10,/,0,/,/
Cn1cnc(S(=O)(=O)N2CCCCC2c2cc(C(=O)Nc3cccc4c3CCCC4)no2)c1 (centres undefined),/,/,2,/,0,/,/
COc1ccc(C2=NN(C(=O)c3cccs3)C(c3ccccc3O)C2)cc1 (centres undefined),0,2,-6,0,13*,16*,5
Cc1cc(C)cc(C(O)c2ncc(-c3ccccc3Cl)[nH]2)c1 (centres undefined),/,/,-6,/,-1,/,/
CN(C)c1ccc(-c2ccnc3c2CC(C)(C(=O)Nc2ccc(Cl)c(C(F)(F)F)c2)O3)cc1 (centres undefined),/,/,3,/,0,/,/
Cc1cc(C)c2cc(C#N)c(SCC(=O)NCc3ccco3)nc2c1,-4,0,-1,7,-1,/,/
CCC12CCCN3CCC4(C(=C(C(=O)OC)C1)Nc1ccccc14)C32 (centres undefined),/,/,-9,/,10*,6,11
CC1CCN(c2nc(-c3cccnc3)nc3scc(-c4ccccc4)c23)CC1,1,5,11,2,1,/,/
Cc1cccc(NC(=O)C2C3CCC4C(CCC32)C4(Cl)Cl)c1 (centres undefined),1,3,7,2,13*,2,2
CCN1CCN(C(=O)/C(C#N)=C/c2ccc(OC(F)F)cc2)CC1,0,-3,-6,0,3,/,/
SMILES,Bfl-1 A1 inh,XBP1 UPR activ,MC4R antagonist,CHOP UPR activ,MC4R ag barr,MC4R barr ag,MOR DOR agonist
Cc1ccc(C(=O)NCC(=O)Nc2cccc(C(F)(F)F)c2)cc1,0,-3,10,2,15*,-1,3
Cc1nnnn1/C(=C\c1ccccc1)C(=O)OCC(=O)Nc1ccc(Cl)cc1F,0,-5,-26,6,37*,24*,4
CC(=O)C1=C(O)C2(C)c3c(O)c(C)c(O)c(C(C)=O)c3OC2CC1=O (centres undefined),/,/,8,/,-1,/,/
O=[N+]([O-])c1cccc(N/N=C/c2cc([N+](=O)[O-])ccc2O)c1,0,1,-10,1,11*,-6,3
Cc1ccc(NC(=S)NNC(=S)Nc2ccc(C)cc2)cc1,/,/,1,/,3,/,/
CC(C)CN(CC(C)C)CC(O)COc1ccc([N+](=O)[O-])cc1 (centres undefined),-1,0,10,-1,10*,-1,7
CCCOc1ccc2c(c1)C(=NN=C(N)N)c1cc(OCCC)ccc1-2,0,20,7,10,14*,11*,9
Cc1nn(-c2ccccc2)c2sc(C(=O)NNC(=O)COc3cccc4ccccc34)cc12,-1,3,4,-1,25*,6,4
N#Cc1nc(-c2ccc(OCc3ccc(Cl)cc3)cc2)oc1NCc1cccnc1,-1,8,-1,0,15*,8,2
Cn1nc(C(=O)Nc2ccc(Br)cc2)cc1C(=O)Nc1ccc(Br)cc1,1,-4,7,1,1,/,/
CCOC(=O)N1CCC(N2C(=O)c3ccc(C(=O)Nc4cccc(OC)c4)cc3C2=O)CC1,-2,1,1,0,12*,2,4
COc1ccc(-n2c(C)cc(C(=O)COC(=O)c3ccc(O)cc3O)c2C)cc1,/,-1,9,5,11*,3,11
O=C(NN=Cc1c(O)ccc2ccccc12)c1ccc2c(c1)OCO2,1,4,-5,0,2,/,/
O=C1c2cccnc2Oc2ccc(Cl)cc2N1Cc1ccc(F)cc1,1,2,19,0,-1,/,/
CCOC(=O)c1c(NC(=O)COC(=O)c2ccc(Cl)nc2)sc(C)c1C,/,/,10,/,0,/,/
O=C(CCc1ccccc1)N/N=C/c1cc(Br)ccc1O,0,0,1,1,15*,-1,7
CCOc1cc(/C=N/NC(=O)c2nn(C)cc2Br)ccc1OCc1ccccc1Cl,1,0,-9,1,12*,0,3
COc1ccc(N2CCN(C(=O)C(=O)c3cn(CC(=O)N4CCCC4)c4ccccc34)CC2)cc1,/,/,5,/,-1,/,/
O=C(Nc1ccc([N+](=O)[O-])cc1Cl)c1cccc([N+](=O)[O-])c1,/,/,5,/,12*,7,11
O=C(Nc1nc(-c2ccc(F)cc2)cs1)c1ccc(N2C(=O)CCC2=O)cc1,1,3,18,0,4,/,/
